Assay results: paper PMC4346016 (Drug Design, Development and Therapy, 2015)
Like-named read-outs stand apart in the source and are kept apart here.

Experiments:
[1] = type: in vivo, human; settings: for AUClast geometric mean ratio (90% CI): dapoxetine with udenafil combined therapy/dapoxetine monotherapy; for half-life: t1/2β
Outline: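 Six-sequence, three-period crossover in healthy men aged 20–45, fasted, with a 7-day washout. Single oral doses of dapoxetine 60 mg alone or with udenafil 200 mg. EDTA plasma was sampled from predose to 48 h. Parent and desmethyl metabolite were measured by UPLC-MS/MS with deuterated internal standards. Non-compartmental analysis: AUClast by trapezoidal rule, AUC0~∞ = AUClast + Clast/λz, CL/F = dose/AUC0~∞. Ratios from log-transformed mixed-model ANOVA with 90% CI.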

[2] = Tolerability / adverse drug reactions in healthy male subjects; type: in vivo, human; settings: for Abdominal discomfort: number of events / Abdominal discomfort: number of subjects / Adverse drug reactions, total: number of events / Decreased appetite: number of events / Decreased appetite: number of subjects / Diarrhea: number of events / Diarrhea: number of subjects / Dizziness: number of events / Dizziness: number of subjects / Headache: number of events / Headache: number of subjects / Insomnia: number of events / Insomnia: number of subjects / Nausea: number of events / Nausea: number of subjects / Ocular hyperemia: number of events / Ocular hyperemia: number of subjects / Somnolence: number of events / Somnolence: number of subjects / Suicidal ideation: number of events / Suicidal ideation: number of subjects / Vomiting: number of events / Vomiting: number of subjects / hyperhidrosis: number of events / hyperhidrosis: number of subjects / Adverse drug reactions, total: number of subjects: n=23 per treatment; for Adverse drug reactions, total: number of subjects / tolerability: udenafil 200 mg, dapoxetine 60 mg; for tolerability: alone or concomitantly, single oral doses
Outline: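 Safety was monitored through each 48 h period and at follow-up 5–9 days after the last dose. Assessments were vital signs, 12-lead ECGs, hematology, blood chemistry, urinalysis, physical examinations and adverse-event monitoring. Each event was recorded with its symptoms/signs, duration, intensity, relation to study drug, action taken, outcome and seriousness. Counts are given as subjects and as events.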

[3] = cited from earlier work
[4] = integrated analysis of five trials, 6,081 patients; cited from earlier work
[5] = cited from earlier work; remark: listed apart in the source
[6] = cited from earlier work; remark: listed apart in the source
[7] = type: in vivo, human; settings: for half-life: t1/2β; for half-life / CL/F: mean ± SD; for half-life / Tmax / CL/F: n=22; for Tmax: median (min, max); for pharmacokinetic interaction with dapoxetine: single oral doses; for AUClast geometric mean ratio (90% CI): udenafil with dapoxetine combined therapy/udenafil monotherapy
Outline: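 Crossover in healthy fasted men: single oral udenafil 200 mg alone or with dapoxetine 60 mg, with 240 mL water and a 1-week washout. Blood was taken 0.25–48 h postdose into EDTA and spun at 1,800 g, 4°C. Udenafil (5.0–2,000.0 ng/mL) and DA-8164 (0.25–100.00 ng/mL) were measured by UPLC-MS/MS. Non-compartmental AUC and CL/F were derived. Geometric mean ratios with 90% CI came from log-transformed mixed-model ANOVA.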

[8] = type: in vivo, human; settings: two-compartment model, WinNonlin
[9] = cited from earlier work; remark: listed apart in the source
[10] = rats; cited from earlier work
[11] = cited from earlier work; remark: listed apart in the source
[12] = combined therapy/dapoxetine monotherapy
[13] = male, human, plasma, oral, 60 mg
[14] = combined therapy/udenafil monotherapy
[15] = male, human, plasma, oral, 200 mg
[16] = male, human, plasma, oral, 200 mg, udenafil 200 mg alone
[17] = male, human, plasma, oral, udenafil 200 mg + dapoxetine 60 mg
[18] = udenafil 200 mg + dapoxetine 60 mg

CN(C)[C@@H](CCOc1cccc2ccccc12)c1ccccc1 [Dapoxetine]
AUC0~∞ geometric mean ratio (90% CI) [1, 12]: 1.117 (1.048–1.191)
CL/F geometric mean ratio (90% CI) [1, 12]: 0.895 (0.840–0.954)
Cmax geometric mean ratio (90% CI) [1, 12]: 0.837 (0.758–0.925)
t1/2β geometric mean ratio (90% CI) [1, 12]: 0.947 (0.873–1.028)
Cmax geometric mean ratio (90% CI) ([1]; combined therapy/dapoxetine monotherapy, listed as dapoxetine): 0.837
CL/F ([1]; dapoxetine 60 mg + udenafil 200 mg, mean ± SD, n=20): 26.59 ± 9.22 L/h
CL/F ([1]; dapoxetine 60 mg alone, mean ± SD, n=20): 30.41 ± 11.99 L/h
Tmax ([1]; dapoxetine 60 mg alone, median (min, max), n=20): 1.00 (0.50, 2.00) h
AUClast geometric mean ratio (90% CI) [1]: 1.125 (1.044–1.213)
AUClast geometric mean ratio (90% CI) ([1]; listed as dapoxetine): 1.125
AUC(0-inf) [1, 13]: 2360 ng·h/mL
Cmax [1, 13]: 437 ± 143 ng/mL
Tmax [1, 13]: 1 h
half-life ([1]; male, human, plasma, oral, 60 mg, dapoxetine 60 mg alone, mean ± SD, n=20): 16.2 ± 6.72 h
half-life ([1]; male, human, plasma, oral, span over dapoxetine alone and with udenafil): 15.3 to 16.2 h
AUC(0-t) ([1]; male, human, plasma, po, 60 mg): 2100 ng·h/mL
Abdominal discomfort: number of events [2]: 1 (1)
Abdominal discomfort: number of subjects [2]: 1 (1)
Adverse drug reactions, total: number of events [2]: 24
Decreased appetite: number of events [2]: 0 (0)
Decreased appetite: number of subjects [2]: 0 (0)
Diarrhea: number of events [2]: 2 (2)
Diarrhea: number of subjects [2]: 2 (2)
Dizziness: number of events [2]: 5 (5)
Dizziness: number of subjects [2]: 5 (5)
Headache: number of events [2]: 2 (2)
Headache: number of subjects [2]: 2 (2)
Insomnia: number of events [2]: 0 (0)
Insomnia: number of subjects [2]: 0 (0)
Nausea: number of events [2]: 11 (11)
Nausea: number of subjects [2]: 11 (11)
Ocular hyperemia: number of events [2]: 0 (0)
Ocular hyperemia: number of subjects [2]: 0 (0)
Somnolence: number of events [2]: 1 (1)
Somnolence: number of subjects [2]: 1 (1)
Suicidal ideation: number of events [2]: 0 (0)
Suicidal ideation: number of subjects [2]: 0 (0)
Vomiting: number of events [2]: 2 (2)
Vomiting: number of subjects [2]: 2 (2)
hyperhidrosis: number of events [2]: 0 (0)
hyperhidrosis: number of subjects [2]: 0 (0)
Adverse drug reactions, total: number of subjects [2]: 12
tolerability [2]: well tolerated
initial half-life ([3]; biphasic elimination): approximately 1.4 hours
plasma concentration as share of peak concentration ([3]; by 24 hours after drug administration): approximately 5%
Tmax [3]: 1.0 to 1.3 h
PE profile measures compared with placebo [4]: improved significantly
increase in AUC of active moiety with ketoconazole [5]: 88%
increase in Cmax of active moiety with ketoconazole [5]: 23%
increase in parent drug AUC with ketoconazole [5]: 99%
increase in parent drug Cmax with ketoconazole [5]: 35%

CN1CC(=O)N2[C@H](c3ccc4c(c3)OCO4)c3[nH]c4ccccc4c3C[C@@H]2C1=O [tadalafil]
pharmacokinetic interaction with dapoxetine [6]: no clinically significant pharmacokinetic interactions

CCCOc1ccc(S(=O)(=O)NCCC2CCCN2C)cc1-c1nc2c(CCC)nn(C)c2c(=O)[nH]1 (centres unmarked) [Udenafil]
AUC0~∞ geometric mean ratio (90% CI) [7, 14]: 0.923 (0.867–0.983)
CL/F geometric mean ratio (90% CI) [7, 14]: 1.084 (1.017–1.154)
Cmax geometric mean ratio (90% CI) [7, 14]: 0.864 (0.789–0.947)
t1/2β geometric mean ratio (90% CI) [7, 14]: 0.984 (0.948–1.022)
Cmax geometric mean ratio (90% CI) ([7]; combined therapy/udenafil monotherapy, listed as udenafil): 0.864
AUC(0-inf) [7, 15]: 4930 ng·h/mL
Cmax [7, 15]: 693 ± 206 ng/mL
half-life [7, 16]: 11 ± 1.64 h
Tmax [7, 16]: 1 h
half-life [7, 17]: 10.8 ± 1.27 h
Tmax [7, 17]: 2 h
AUC(0-t) ([7]; male, human, plasma, po, 200 mg): 4730 ng·h/mL
pharmacokinetic interaction with dapoxetine [7, 18]: no clinically significant pharmacokinetic interactions
pharmacokinetic interaction with dapoxetine ([7]; udenafil 200 mg + dapoxetine 60 mg, listed as udenafil): no significant pharmacokinetic interactions
CL/F [7, 18]: 47.31 ± 14.07 L/h
CL/F ([7]; udenafil 200 mg alone): 43.69 ± 12.21 L/h
AUClast geometric mean ratio (90% CI) [7]: 0.923 (0.863–0.987)
AUClast geometric mean ratio (90% CI) ([7]; listed as udenafil): 0.923
Abdominal discomfort: number of events [2]: 0 (0)
Abdominal discomfort: number of subjects [2]: 0 (0)
Adverse drug reactions, total: number of events [2]: 4
Decreased appetite: number of events [2]: 1 (1)
Decreased appetite: number of subjects [2]: 1 (1)
Diarrhea: number of events [2]: 0 (0)
Diarrhea: number of subjects [2]: 0 (0)
Dizziness: number of events [2]: 1 (1)
Dizziness: number of subjects [2]: 1 (1)
Headache: number of events [2]: 0 (0)
Headache: number of subjects [2]: 0 (0)
Insomnia: number of events [2]: 1 (1)
Insomnia: number of subjects [2]: 1 (1)
Nausea: number of events [2]: 0 (0)
Nausea: number of subjects [2]: 0 (0)
Ocular hyperemia: number of events [2]: 1 (1)
Ocular hyperemia: number of subjects [2]: 1 (1)
Somnolence: number of events [2]: 0 (0)
Somnolence: number of subjects [2]: 0 (0)
Suicidal ideation: number of events [2]: 0 (0)
Suicidal ideation: number of subjects [2]: 0 (0)
Vomiting: number of events [2]: 0 (0)
Vomiting: number of subjects [2]: 0 (0)
hyperhidrosis: number of events [2]: 0 (0)
hyperhidrosis: number of subjects [2]: 0 (0)
Adverse drug reactions, total: number of subjects [2]: 3
tolerability [2]: well tolerated
absorption rate constant (ka) ([8]; combined therapy with dapoxetine): 0.50 ± 0.17 h⁻¹
absorption rate constant (ka) ([8]; monotherapy): 0.84 ± 0.29 h⁻¹
terminal half-life (t1/2β) ([9]; oral): 7.3 to 12.1 h
time to reach peak concentration (tmax) ([9]; oral): 0.8 to 1.3 h
ka ([9]; previously reported): 0.70 ± 0.26 h⁻¹
absolute oral bioavailability [10]: 38.0%–55.6
increase of mean AUClast on co-administration of ketoconazole [11]: 3.2 fold
increase of mean Cmax on co-administration of ketoconazole [11]: 1.9 fold
metabolic AUC ratio ([11]; udenafil administered alone): 1.71
metabolic AUC ratio ([11]; udenafil in combination with ketoconazole): 0.19
